From ChEMBL document CHEMBL1142724 (J Med Chem, 2005)
Values joined by “and” are separate entries in the source; they are usually repeats but may differ in a detail not shown here. Equal entries are not always repeated.

Tests used:
[1] = molecular target: T1, Transient receptor potential cation channel subfamily V member 1 (Rattus norvegicus, UniProt O35433); assay: Inhibition of rat transient receptor potential vanilloid 1 receptor (n=4)
Method in brief: (§1)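 FLIPR Ca2+ influx in Fluo-3-loaded HEK293 cells stably expressing human or rat TRPV1. Compound was added at 0.3 nM–30 µM final, in half-log steps, for 3 min before capsaicin. Capsaicin was 15 nM final for human; for rat it was 15 nM, or 100 nM in later runs. Signal was the smaller of peak and end fluorescence after basal subtraction. IC50 came from a four-parameter logistic fit.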

[2] = molecular target: T1, Transient receptor potential cation channel subfamily V member 1; assay: Effective concentration against rat transient receptor potential vanilloid 1 receptor (n=2)
Method in brief: (§2)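 HEK293 cells stably expressing human or rat TRPV1 were loaded with 4 µM Fluo-3/AM for 60 min at room temperature. Cells were held in HEPES buffer, pH 7.45, with 2 mM CaCl2. Capsaicin-like Ca2+ flux was read on FLIPR with compounds up to 30 µM. Counts were basal-subtracted. Values came from a four-parameter Hill fit, as mean ± SEM.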

[3] = molecular target: T2, Transient receptor potential cation channel subfamily V member 1 (Homo sapiens, UniProt Q8NER1); assay: Inhibition of human transient receptor potential vanilloid 1 receptor (n=4)
Method in brief: (§3)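 FLIPR Ca2+ influx in Fluo-3-loaded HEK293 cells stably expressing human or rat TRPV1. Compound was added at 0.3 nM–30 µM final, in half-log steps, for 3 min before capsaicin. Signal was the smaller of peak and end fluorescence after basal subtraction. IC50 came from a four-parameter logistic fit.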

[4] = molecular target: T1, Transient receptor potential cation channel subfamily V member 1; assay: Effective concentration against rat transient receptor potential vanilloid 1 receptor (n=3); method in brief: as §2
[5] = molecular target: T2, Transient receptor potential cation channel subfamily V member 1; assay: Effective concentration against human transient receptor potential vanilloid 1 receptor (n=3); method in brief: as §2
[6] = molecular target: Transient receptor potential cation channel subfamily V member 1 (Rattus norvegicus) (UniProt O35433); assay: Percentage efficacy against rat transient receptor potential vanilloid 1 receptor (n=3)
Method in brief: (§4)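 FLIPR Ca2+ flux in HEK293 cells stably expressing human TRPV1 or rat TRPV1, grown in DMEM with 10% FBS. Cells were seeded, incubated overnight, then loaded with 4 µM Fluo-3/AM and 0.01% Pluronic-F127 for 60 min at room temperature. Assay buffer was HEPES-buffered saline with 2 mM CaCl2, pH 7.45. Intracellular Ca2+ was read during compound exposure, 0.3 nM–30 µM in half-log steps. Signal was basal-subtracted, taking the smaller of the peak and end-of-incubation values.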

[7] = molecular target: T2, Transient receptor potential cation channel subfamily V member 1; assay: Percentage efficacy against human transient receptor potential vanilloid 1 receptor (n=3); method in brief: as §4
[8] = molecular target: T1, Transient receptor potential cation channel subfamily V member 1; assay: Inhibition of rat transient receptor potential vanilloid 1 receptor (n=2); method in brief: as §3
[9] = molecular target: T2, Transient receptor potential cation channel subfamily V member 1; assay: Inhibition of human transient receptor potential vanilloid 1 receptor (n=6); method in brief: as §1
[10] = molecular target: T1, Transient receptor potential cation channel subfamily V member 1; assay: Inhibition of rat transient receptor potential vanilloid 1 receptor (n=3); method in brief: as §1
[11] = molecular target: T2, Transient receptor potential cation channel subfamily V member 1; assay: Inhibition of human transient receptor potential vanilloid 1 receptor (n=3); method in brief: as §3
[12] = molecular target: T1, Transient receptor potential cation channel subfamily V member 1; assay: Effective concentration against rat transient receptor potential vanilloid 1 receptor (n=6); method in brief: as §2
[13] = molecular target: T2, Transient receptor potential cation channel subfamily V member 1; assay: Effective concentration against human transient receptor potential vanilloid 1 receptor (n=6); method in brief: as §2
[14] = molecular target: T2, Transient receptor potential cation channel subfamily V member 1; assay: Effective concentration against human transient receptor potential vanilloid 1 receptor (n=2); method in brief: as §2
[15] = molecular target: T2, Transient receptor potential cation channel subfamily V member 1; assay: Percentage efficacy against human transient receptor potential vanilloid 1 receptor (n=2); method in brief: as §4
[16] = molecular target: T2, Transient receptor potential cation channel subfamily V member 1; assay: Effective concentration against human transient receptor potential vanilloid 1 receptor (n=6); Inactive; method in brief: as §2
[17] = molecular target: T2, Transient receptor potential cation channel subfamily V member 1; assay: In vitro inhibition of anandamide activated human TRPV1 receptor in [Ca2+] influx assay
[18] = molecular target: T2, Transient receptor potential cation channel subfamily V member 1; assay: Inhibition of human transient receptor potential vanilloid 1 receptor (n=2); method in brief: as §1
Rattus norvegicus = organism: Rattus norvegicus; assay: Effective dose to produce maximal thermal desensitization in rat at 5 ug
[19] = molecular target: T2, Transient receptor potential cation channel subfamily V member 1; assay: Inhibition of human transient receptor potential vanilloid 1 receptor (n=5); method in brief: as §1
[20] = molecular target: T2, Transient receptor potential cation channel subfamily V member 1; assay: In vitro inhibition of PMA-activated human TRPV1 receptor in [Ca2+] influx assay
Method in brief: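 Human TRPV1-HEK293 cells were loaded with Fluo-3 and preincubated with compound for 3 min. They were then stimulated with 300 nM PMA, and fluorescence was monitored for 5–10 min on FLIPR. IC50 came from a four-parameter logistic fit.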

[21] = molecular target: T1, Transient receptor potential cation channel subfamily V member 1; assay: In vitro inhibition of acid activated rat TRPV1 receptor in [Ca2+] influx assay
Method in brief: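 Rat TRPV1-HEK293 cells loaded with Fluo-3 were challenged for about 5 min with pH 5.8–6.0 solution to raise basal Ca2+.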

Transient receptor potential cation channel subfamily V member 1 (Rattus norvegicus), sequence (O35433 whole entry): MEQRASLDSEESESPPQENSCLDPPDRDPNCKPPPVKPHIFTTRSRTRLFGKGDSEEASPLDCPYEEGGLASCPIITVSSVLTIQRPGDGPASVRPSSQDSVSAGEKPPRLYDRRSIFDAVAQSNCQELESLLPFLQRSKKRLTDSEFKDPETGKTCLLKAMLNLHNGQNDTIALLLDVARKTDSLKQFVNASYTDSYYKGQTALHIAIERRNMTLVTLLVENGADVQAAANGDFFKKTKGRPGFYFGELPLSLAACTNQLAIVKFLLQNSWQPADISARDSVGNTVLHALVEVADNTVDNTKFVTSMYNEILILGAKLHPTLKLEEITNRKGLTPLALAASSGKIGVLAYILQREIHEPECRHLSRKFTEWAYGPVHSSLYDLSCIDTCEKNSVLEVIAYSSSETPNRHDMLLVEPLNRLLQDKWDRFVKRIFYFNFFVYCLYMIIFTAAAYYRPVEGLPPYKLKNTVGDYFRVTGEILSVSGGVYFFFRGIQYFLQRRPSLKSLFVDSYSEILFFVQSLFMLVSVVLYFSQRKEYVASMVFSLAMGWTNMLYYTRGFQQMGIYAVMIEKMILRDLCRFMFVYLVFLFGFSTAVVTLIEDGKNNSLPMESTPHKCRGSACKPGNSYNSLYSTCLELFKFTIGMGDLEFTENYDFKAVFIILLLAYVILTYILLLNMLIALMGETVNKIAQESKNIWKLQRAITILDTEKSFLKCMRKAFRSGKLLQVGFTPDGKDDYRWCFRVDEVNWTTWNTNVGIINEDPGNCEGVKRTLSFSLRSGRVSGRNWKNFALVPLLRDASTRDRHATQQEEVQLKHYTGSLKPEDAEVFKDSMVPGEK
T1 sequence (O35433 whole entry): as above
T2 sequence (Q8NER1 whole entry): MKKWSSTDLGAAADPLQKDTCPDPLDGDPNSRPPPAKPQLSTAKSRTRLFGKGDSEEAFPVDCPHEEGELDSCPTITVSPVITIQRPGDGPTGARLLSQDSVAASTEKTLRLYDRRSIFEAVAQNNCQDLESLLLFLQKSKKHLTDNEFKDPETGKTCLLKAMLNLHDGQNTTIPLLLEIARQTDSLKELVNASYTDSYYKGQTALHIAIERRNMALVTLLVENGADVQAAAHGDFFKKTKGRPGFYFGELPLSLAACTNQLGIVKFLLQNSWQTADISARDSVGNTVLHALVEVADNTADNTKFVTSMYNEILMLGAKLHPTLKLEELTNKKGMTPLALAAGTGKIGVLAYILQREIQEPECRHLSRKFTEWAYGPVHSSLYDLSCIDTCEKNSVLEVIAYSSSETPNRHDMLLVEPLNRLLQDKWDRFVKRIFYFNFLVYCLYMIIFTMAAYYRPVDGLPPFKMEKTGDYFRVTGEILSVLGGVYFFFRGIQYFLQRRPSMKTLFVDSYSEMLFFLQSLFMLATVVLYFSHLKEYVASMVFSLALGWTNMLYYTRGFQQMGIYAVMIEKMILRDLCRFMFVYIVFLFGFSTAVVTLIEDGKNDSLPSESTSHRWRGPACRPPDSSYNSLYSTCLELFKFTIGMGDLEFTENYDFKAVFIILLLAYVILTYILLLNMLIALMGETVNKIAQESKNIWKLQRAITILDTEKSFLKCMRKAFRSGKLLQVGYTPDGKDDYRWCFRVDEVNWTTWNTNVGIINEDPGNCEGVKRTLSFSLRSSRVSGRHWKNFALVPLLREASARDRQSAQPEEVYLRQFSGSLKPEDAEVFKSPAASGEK

In the case of Cc1cccnc1C1CCN(C(=O)Nc2ccc(C(F)(F)F)cc2)CC1, the IC50 [1] is reported as 390 nM, the EC50 [2] is reported as 1960 nM and the IC50 [3] is reported as 2170 nM.
With O=C(Nc1ccncc1)N1CCN(c2ncccc2C(F)(F)F)CC1 the EC50 [4] was 1280 nM, the EC50 [5] was 1160 nM and the Efficacy [6] was 100%. The Efficacy [7] was 120%.
CC1CN(c2ncccc2C(F)(F)F)CCN1C(=O)Nc1ccc(C(F)(F)F)cc1 (stereo not given) was tested, and the IC50 [1] was 104 nM and the IC50 [3] was 64 nM.
O=C(Nc1ccc(C(F)(F)F)cc1)NC1CCN(c2ncccc2C(F)(F)F)CC1 showed an IC50 [8] of 4360 nM.
O=C(Nc1ccc(C(F)(F)F)cc1)N1CC2CC1CN2c1ncccc1C(F)(F)F (stereo not given) gave an IC50 [8] of over 10000 nM and an IC50 [3] of over 10000 nM.
For O=C(Nc1cccc2cccnc12)N1CCN(c2ncccc2C(F)(F)F)CC1, the IC50 [9] was 8130 nM and the IC50 [10] was 14700 nM.
With O=C(Nc1ccc(C(F)(F)F)cc1)N1CCN(c2cccnc2)CC1 the IC50 [11] was 5030 nM, the EC50 [4] was 2670 nM and the Efficacy [6] was 18%.
With O=C(Nc1ccc(C(F)(F)F)cc1)N1CCN(c2ccccn2)CC1 the IC50 [10] was 863 nM.
Work on O=C(Nc1ccc2ncccc2c1)N1CCN(c2ncccc2C(F)(F)F)CC1 yielded an IC50 [8] of 3980 nM and an IC50 [3] of 908 nM.
With O=C(Nc1cccc2cnccc12)N1CCN(c2ncccc2C(F)(F)F)CC1 the IC50 [10] was over 10000 nM, the EC50 [4] was 7290 nM and the Efficacy [6] was 11%. For the same compound, the IC50 [3] was 2280 nM.
Work on Cc1cccnc1N1CCN(C(=O)Nc2ccc(Cl)cc2)CC1 yielded an IC50 [10] of 409 nM and an IC50 [3] of 113 nM.
O=C(Nc1ccc(C(F)(F)F)cc1)N1CCN(c2ncccc2C(F)(F)F)CC1 showed an IC50 [1] of 90 nM.
O=C(Nc1ccc(Cl)cc1)N1CCN(c2ccncc2)CC1 showed an EC50 [12] of 3600 nM, an EC50 [13] of 7240 nM and an Efficacy [6] of over 40%. It also gave an Efficacy [7] of 100%.
For Cc1ccccc1C1CCN(C(=O)Nc2ccc(C(F)(F)F)cc2)CC1, the EC50 [2] was 1720 nM, the EC50 [14] was 1930 nM and the Efficacy [6] was 86%. For the same compound, the Efficacy [15] was 8%.
O=C(Nc1ccc(C(F)(F)F)cc1)NC1CCN(c2ncccc2C(F)(F)F)C1 (stereo not given) was tested, and the IC50 [11] was over 10000 nM, the IC50 [10] was 13100 nM and the EC50 [16] was over 10000 nM.
For CC1CN(c2ncccc2C(F)(F)F)CC(C)N1C(=O)Nc1ccc(C(F)(F)F)cc1 (stereo not given), the IC50 [10] was 3720 nM and the IC50 [3] was 2450 nM.
In the case of O=C(Nc1ccc([N+](=O)[O-])cc1)N1CCN(c2ncccc2C(F)(F)F)CC1, the IC50 [9] is reported as 74 nM, the IC50 [10] is reported as 100 nM and the IC50 [17] is reported as 6 nM and 4 nM and 3 nM.
O=C(Nc1ccccn1)N1CCN(c2ncccc2C(F)(F)F)CC1 showed an IC50 [18] of 12100 nM and an IC50 [10] of over 10000 nM.
Cc1cccnc1N1CCN(C(=O)Nc2ccc(C(F)(F)F)cc2)CC1 gave an IC50 [11] of 290 nM and an IC50 [10] of 194 nM.
O=C(Nc1ccc(C(F)(F)F)cc1)C1CCN(c2ncccc2C(F)(F)F)CC1 showed an IC50 [18] of 965 nM and an IC50 [8] of over 10000 nM.
COc1cc(CNC(=O)CCCC/C=C/C(C)C)ccc1O [CAPSAICIN] was tested, and the ED50 (Rattus norvegicus) was 3 µg.
For O=C(Nc1cnc2ccccc2c1)N1CCN(c2ncccc2C(F)(F)F)CC1, the IC50 [19] was 526 nM and the IC50 [10] was 2300 nM.
With Oc1cc2c(cc1O)CN(C(=S)NCCc1ccc(Cl)cc1)CCC2 [CAPSAZEPINE] the IC50 [19] was 74 nM, the IC50 [20] was 5 nM and 3 nM and the IC50 [8] was 365 nM. The IC50 [21] was 13 nM and the IC50 [17] was 4 nM and 3 nM (2×).
With O=C(Nc1cccc2ncccc12)N1CCN(c2ncccc2C(F)(F)F)CC1 the EC50 [12] was 8300 nM, the EC50 [5] was 5260 nM and the Efficacy [6] was 2%. It also gave an Efficacy [7] of 36%.
O=C(Nc1cc2ccccc2cn1)N1CCN(c2ncccc2C(F)(F)F)CC1 was tested, and the IC50 [11] was 367 nM and the IC50 [8] was 1010 nM.
Compound O=C(Nc1ccc(C(F)(F)F)cc1)N1CCCN(c2ncccc2C(F)(F)F)CC1 has an IC50 [11] of 538 nM and an IC50 [8] of 1180 nM.
